Measured values from different studies.
Lines come from different studies, so protocols differ.
Target: Activin receptor type-1B (ACVR1B, Homo sapiens, UniProt P36896)
Sequence (P36896 24-505, as in one of the studies): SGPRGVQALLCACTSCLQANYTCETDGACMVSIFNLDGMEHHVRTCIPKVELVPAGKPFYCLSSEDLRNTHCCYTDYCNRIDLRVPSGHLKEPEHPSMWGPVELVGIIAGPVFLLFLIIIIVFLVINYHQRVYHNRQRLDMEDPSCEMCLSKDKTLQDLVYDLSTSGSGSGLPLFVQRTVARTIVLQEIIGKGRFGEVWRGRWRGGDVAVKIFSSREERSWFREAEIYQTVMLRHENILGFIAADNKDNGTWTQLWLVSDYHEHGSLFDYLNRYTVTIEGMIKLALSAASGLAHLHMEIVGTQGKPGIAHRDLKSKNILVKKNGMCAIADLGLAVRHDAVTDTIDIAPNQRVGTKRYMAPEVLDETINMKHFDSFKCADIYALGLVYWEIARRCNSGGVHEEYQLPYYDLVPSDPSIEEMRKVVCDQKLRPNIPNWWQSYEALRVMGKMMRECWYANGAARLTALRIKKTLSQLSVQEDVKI

| Compound | read-out | action | method | concentration | quantity | value |
| --- | --- | --- | --- | --- | --- | --- |
| O=C(NC[C@@H]1[C@H]2CN(C(=O)OCc3cc(C(F)(F)F)cc(C(F)(F)F)c3)C[C@@H]12)c1ccc2[nH]nnc2c1 | cell-free assay |  | competition with immobilised ligand | 1 µM | remaining binding | 100% |
| CNC(=O)c1cc(Oc2ccc(NC(=O)Nc3ccc(Cl)c(C(F)(F)F)c3)cc2)ccn1 | cell-free assay | inhibitor |  | 10 µM | inhibition | 17% |
| CN1CCN(c2cnc3c(C4CCN(C(=O)c5ccc(OC(F)(F)F)cc5N)CC4)ncnc3c2)CC1 | cell-free assay |  | competition with immobilised ligand | 1 µM | remaining binding | 79% |
| O=C(CSc1nc2nccnc2c(=O)n1CCc1ccccc1)Nc1nccs1 | enzyme activity | inhibitor |  | 10 µM | inhibition | 4% |
| COc1cc2ncnc(Nc3ccc(Oc4ccccc4)c(C)c3C)c2cc1OC | enzyme activity | inhibitor |  | 1 µM | inhibition | -3% |
| Cn1c2c(c3ccc(Cl)c(Cl)c31)C(C#N)C1(CCN(C(=O)OC(C)(C)C)CC1)NC2=O (racemic) | thermal stability |  | DSF | 10 µM | ΔTm | -0.1 °C |
| N#CCCc1ccc2c(c1)-c1[nH]c3ccc([N+](=O)[O-])cc3c1CC(=O)N2 | cell-free assay |  |  | 0.5 µM | remaining signal | 110% |
| COc1cc(-c2cc(-c3ccc(N4CCNCC4)cc3)cnc2C)cc(OC)c1OC | enzyme activity | inhibitor |  | 1 µM | inhibition | 36% |
| CC(C)(C)c1nc(-c2cccc(NS(=O)(=O)c3c(F)cccc3F)c2F)c(-c2ccnc(N)n2)s1 | enzyme activity | inhibitor | radiometric | 1 µM | remaining activity | 22% |
| O=C(Nc1cnn(-c2csc(C(=O)NC3COC3)c2)c1)Nc1ccccc1Cl | enzyme activity | inhibitor |  | 5 µM | remaining activity | 124% |
| CC(C)(O)[C@H]1CC[C@H](Nc2ccc3ncc(-c4cccc(C(F)(F)F)c4)n3n2)CC1 | enzyme activity | inhibitor |  | 1 µM | remaining activity | 100% |
| CCCS(=O)(=O)Nc1ccc(F)c(C(=O)c2c[nH]c3ncc(-c4ccc(Cl)cc4)cc23)c1F | enzyme activity | inhibitor |  | 1 µM | inhibition | < 10% |
| O=C(O)[C@@H]1[C@@H](Cn2nnc3ccccc3c2=O)CC[C@H]1C(=O)c1ccc(OCCC2CCOCC2)cc1 | cell-free assay |  | competition with immobilised ligand | 1 µM | remaining binding | 100% |
| CCN(CC)c1ccc(C2=NNC(=O)CC2C)cc1[N+](=O)[O-] (stereo not shown) | enzyme activity | inhibitor |  | 10 µM | remaining activity | 109% |
| Cn1c2c(c3ccc(Cl)c(Cl)c31)C(C#N)C1(CCNCC1)NC2=O (racemic) | thermal stability |  | DSF | 10 µM | ΔTm | -0.1 °C |
| CSc1cccnc1N1CCN(Cc2nc3ccccc3[nH]2)CC1 | cell-free assay |  | competition with immobilised ligand | 1 µM | remaining binding | 100% |
| CN1CCC2(CC1)NC(=O)c1c(c3ccc(Cl)c(Cl)c3n1C)C2C#N (racemic) | thermal stability |  | DSF | 10 µM | ΔTm | 0.3 °C |
| O=c1cc(-c2cccc3c2Sc2ccccc2S3)oc(N2CCOCC2)c1 | enzyme activity | inhibitor |  | 0.5 µM | remaining activity | 114% |
| COc1cc(Cl)c(C(=O)N[C@@H](CN[C@H]2CC[C@@H](N)CC2)Cc2ccc(C#N)cc2)cc1-c1ccc(CN[C@H](C)c2ccc(C)cc2)o1 | enzyme activity | inhibitor |  | 1 µM | remaining activity | 92% |
| CCOCCn1cc(C(=O)Nc2ccc(-n3nc(-c4cccnc4)cc3C(F)(F)F)cn2)ccc1=O | cell-free assay |  | competition with immobilised ligand | 1 µM | remaining binding | 79% |
| Cc1ccc(Nc2nccc(N(C)c3ccc4c(C)n(C)nc4c3)n2)cc1S(N)(=O)=O | cell-free assay | inhibitor |  | 0.3 µM | inhibition | -22% |
| CS(=O)(=O)c1cc(C2(NC(=O)c3cncc4c3cnn4-c3ccc(F)cc3)CC2)ccn1 | cell-free assay |  | competition with immobilised ligand | 1 µM | remaining binding | 100% |
| Cc1cc(NC(=O)c2cccc3cc(-c4cccc5[nH]nc(N)c45)ccc23)ccc1F | enzyme activity | inhibitor |  | 0.1 µM | activity vs control | 103% |
| CN(C)C1CCN(CC#Cc2nn(C3CCCC3)c3nc(NCc4ccccc4)ncc23)C1 (stereo not shown) | enzyme activity | inhibitor | FRET | 10 µM | inhibition | -8% |
| CNCc1ccccc1-c1csc([C@H](C)Nc2nc(C)nc3cc(OC)c(OC)cc23)c1 | cell-free assay |  | competition with immobilised ligand | 1 µM | remaining binding | 100% |
| O=C1Nc2ccc(Cl)cc2C1=Cc1cc(Cl)c(O)c(Cl)c1 | cell-free assay |  |  | 0.5 µM | remaining signal | 127% |
| CCN1CCC2(CC1)NC(=O)c1c(c3ccc(Cl)c(Cl)c3n1C)C2C#N (racemic) | thermal stability |  | DSF | 10 µM | ΔTm | 0 °C |
| O=C(N1CCS(=O)(=O)CC1)N1C[C@H](c2ccc(OC(F)(F)F)cc2)C[C@H](c2nc(C3CC3)no2)C1 | cell-free assay |  | competition with immobilised ligand | 1 µM | remaining binding | 100% |
